Source: PubChem BioAssay
Rows were chosen to be rich in hits. Some 6.7% of all compounds tested hit in one or more screens of this group.
NR3A LBD binder – modulates the human NR3A ligand-binding domain | NR3A LBD differential scanning fluorimetry, Tm shift; 0% = protein alone, 100% = glycine-bound protein | hit rate 2.5% among 340,000 | Tm shift relative to glycine control, % at 25 µM;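 active = melting temperature shift of at least 10% of the positive control shift, at one fixed dose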
PREPL inh – inhibits the human prolyl oligopeptidase-like enzyme | Q4J6C6 | recombinant PREPL, fluorescence polarization activity-based probe | inhibition, % at 5.96 µM | hit rate 0.68% among 320,000; in the data active = inhibition above about 43%;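 note: 0% = enzyme with DMSO and 100% = wells lacking enzyme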
Target sequence (Q4J6C6 whole entry, looked up): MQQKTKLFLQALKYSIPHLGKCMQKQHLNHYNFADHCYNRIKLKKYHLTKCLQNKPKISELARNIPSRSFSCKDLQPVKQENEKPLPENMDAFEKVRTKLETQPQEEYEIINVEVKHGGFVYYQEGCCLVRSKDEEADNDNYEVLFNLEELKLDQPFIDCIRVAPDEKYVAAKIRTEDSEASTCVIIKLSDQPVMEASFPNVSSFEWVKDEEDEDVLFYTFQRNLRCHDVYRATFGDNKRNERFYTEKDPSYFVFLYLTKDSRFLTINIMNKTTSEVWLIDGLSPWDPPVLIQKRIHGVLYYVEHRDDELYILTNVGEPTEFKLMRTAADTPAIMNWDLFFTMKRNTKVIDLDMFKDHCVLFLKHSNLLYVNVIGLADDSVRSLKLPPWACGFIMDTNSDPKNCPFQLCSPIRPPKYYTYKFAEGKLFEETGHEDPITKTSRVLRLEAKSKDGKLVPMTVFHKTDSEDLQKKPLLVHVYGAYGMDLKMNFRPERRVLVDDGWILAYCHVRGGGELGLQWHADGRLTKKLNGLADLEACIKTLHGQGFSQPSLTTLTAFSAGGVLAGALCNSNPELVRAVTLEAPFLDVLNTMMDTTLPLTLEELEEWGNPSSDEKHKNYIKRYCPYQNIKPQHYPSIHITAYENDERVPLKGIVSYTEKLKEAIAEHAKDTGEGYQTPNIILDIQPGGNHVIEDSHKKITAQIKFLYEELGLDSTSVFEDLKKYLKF
CSC inhib – blocks cancer stem cells | AID 2717 | hit rate 1.1% among 300,000 | inhibition, % at 7.5 µM | cancer stem cell-like cells viability, luminescence; in the data active = inhibition above about 75%; tested in HMLE shEcad cells
CHOP inh – CHOP inhibition in unfolded protein response; CHO-K1 CHOP-promoter luciferase, tunicamycin-induced, 15-18 h; AID 2732; inhibition, % at 10 µM; hit rate 3.8% among 220,000;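 active = compounds that reduced the stress-induced luciferase reporter signal by more than about 70% of percent inhibition, limit read from the data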;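 note: 0% = tunicamycin plus vehicle and 100% = wells without tunicamycin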
Beta apoptosis – beta cell apoptosis inhibition. INS-1E cytokine-induced death, ATP luminescence, 48 h; percent of positive-control rescue, neutral wells zero. protection from apoptosis, % (no concentration beside the values). hit rate 0.8% among 300,000. AID 435005;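 active = Every replicate reaches about 75%, or at least half do and their mean reaches it too, limit read from the data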;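 note: 0% = cytokine-treated negative control wells and 100% = positive control rescue; higher means more ATP so stronger rescue from cytokine killing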
T cruzi repl – blocks replication of Trypanosoma cruzi | T. cruzi beta-gal in NIH3T3, luminescence, 90 h | inhibition, % (test concentration not listed) | hit rate 1.4% among 300,000;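 active = mean inhibition across valid replicates above about 55%, limit read from the data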;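 note: signal also drops with host cell toxicity which is not excluded here; 0% = plate median of DMSO wells and 100% = zero luminescence signal; higher percent means less beta-gal luminescence so fewer parasites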
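System: mouse NIH/3T3 fibroblasts infected with β-gal-expressing T. cruzi Tulahuen C4 / Input: NIH/3T3 cells, 5,000 per well / Buffer or medium: Low-serum DMEM with 2% FBS / Probe or stimulus: 5000 reporter trypomastigotes per well / Schedule: ≥90 h infection period, 3 h prior cell attachment / Measured by: GalScreen luminescence, 60 min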
Starred values were filed as active, the others as inactive; . = not tested or not shown.

SMILES | NR3A LBD binder | PREPL inh | CSC inhib | CHOP inh | Beta apoptosis | T cruzi repl
O=C(CCC(=O)c1cccs1)NCc1cccc(Cl)c1 | -2 | 0 | 7 | . | -3 | -9
CC(C)c1onc(C(=O)N2CCN(C(c3ccccc3)c3ccccc3)CC2)c1[N+](=O)[O-] | 1 | -1 | 49 | -9 | -2 | 57*
CCOc1ccc(NC(=O)c2cccc3ccccc23)cc1 | 42* | 12 | 38 | . | 5 | 0
Cc1cccc(CCNC(=O)c2cccc3c2C(=O)N(C2CCCCC2)C3)c1 | -9 | -10 | -5 | . | 12 | 28
CNc1cc(C)nc(-n2nc(C)cc2C)n1 | 11* | 4 | -12 | 40 | 4 | -57
CN1CCN(c2ccc(NC(=O)c3cc4ccccc4o3)cc2)CC1 | -4 | 4 | 12 | . | 2 | 35
CCCC(=O)Nc1ccccc1-c1nnn(CC(=O)Nc2ccc(OCC)cc2)n1 | -6 | -9 | 0 | 80* | 5 | -3
CC(C)CNC(=O)COC(=O)c1c2c(nc3ccccc13)/C(=C/c1cccs1)CC2 | -5 | 30 | 52 | 34 | 78* | 46
CCn1c(=O)c(C(=O)NNS(=O)(=O)c2ccc(Cl)cc2)c(O)c2ccccc21 | -5 | -9 | 11 | 84* | -5 | -2
O=C(Cc1ccccc1F)Nc1ccc(S(=O)(=O)N2CCCC2)cc1 | 0 | 13 | 25 | . | 0 | .
CCC(C)(C)NC(=O)C(c1ccc(OC)cc1)N(C(=O)CCC(=O)Nc1cc(C)on1)c1cc(OC)ccc1OC (centres undefined) | -1 | 5 | 14 | . | -3 | -3
COc1ccc(-c2[nH]c3ccccc3c2SCCNC(=O)c2cc3ccccc3oc2=O)cc1 | 4 | 17 | -1 | -15 | 0 | -36
COC(=O)C1(Cc2ccc3c(c2)CCC3)Cc2ccc3c(c2C1=O)CCC3 (centres undefined) | -1 | . | . | . | . | .
Cc1ccc(CNC(=O)C2CCC(=O)N2C(C)C)cc1 (centres undefined) | -1 | 3 | -18 | . | -10 | -6
COc1ccc(-n2c(-c3ccccc3)c[n+]3c2CCC3)cc1 | -4 | 10 | -7 | -13 | 46 | 12
COC(=O)c1cc(NC(=O)c2ccc(Cn3cc(Cl)cn3)o2)cc(C(=O)OC)c1 | 2 | -13 | 3 | -20 | 30 | -10
COc1ccccc1CNC(=O)CCc1c(C)nc2cc(-c3ccccc3OC)nn2c1C | 1 | -26 | -10 | 13 | 0 | 21
CCOC(=O)c1c(C)[nH]c2ccc(O)cc12 | 26* | 13 | -8 | 11 | 0 | -2
COc1ccc(S(=O)(=O)NNC(=O)Nc2ccc(F)cc2)cc1 | 1 | 6 | 11 | . | -4 | -3
CCN(CC)C(=O)[C@H]1C[C@H](CC(=O)NCCCOC)C(=O)N2CCc3c([nH]c4cc(CCC(=O)N(C)C)ccc34)[C@]12C | -2 | . | . | . | . | .
COc1cc2c(cc1NC(=O)COC(=O)c1ccccc1)oc1ccccc12 | . | 7 | -10 | 4 | 2 | 2
COc1ccc(-c2cc([C@H]3[C@@H]4C=CCC[C@@]4(C)C(=O)N3Cc3ccccc3)ccc2F)cc1 | 1 | 15 | 122* | 18 | -3 | 9
O=C1CNC(=S)N1Cc1ccc(F)cc1 | 72* | -7 | 4 | . | -9 | -5
Cc1c(C(=O)N/N=C/c2ccc(N(C)C)cc2)[nH]c2ccc(Cl)cc12 | 27* | 8 | 52 | -23 | 28 | 1
Cc1oc(-c2ccc(Cl)cc2)nc1CS(=O)CC(=O)NCCCN(C)C1CCCCC1 (centres undefined) | -2 | 57* | -1 | 22 | -2 | 40
SMILES | NR3A LBD binder | PREPL inh | CSC inhib | CHOP inh | Beta apoptosis | T cruzi repl
Cc1ccc(/C=C2\SC(=S)N(CCC(=O)NNC(=O)c3ccccc3O)C2=O)cc1 | 16* | -12 | -5 | . | . | -6
COc1cccc(C(=O)Oc2c(Br)cc(Br)cc2/C=N/NC(=O)c2cc(C)[nH]n2)c1 | 8 | 8 | 56 | 66 | 81* | 61*
CCCCC[n+]1ccn(C2=C([O-])c3ccccc3C(=O)/C2=N\S(=O)(=O)c2ccc(Br)cc2)c1 | -5 | 15 | 29 | -28 | . | 0
COc1ccc(Nc2nc(-c3cccs3)nc3ccccc23)cc1S(=O)(=O)N1CCOCC1 | 5 | -3 | 38 | . | 29 | 55*
O=C(O)c1ccccc1Nc1ccc([N+](=O)[O-])c2nonc12 | 4 | 0 | 6 | . | 9 | -5
Cc1cc(C)nc(-n2nc(C)c3c(C(F)(F)F)cc(=O)[nH]c32)n1 | -1 | 1 | -1 | 22 | -6 | 2
CCCCCCSc1ccc([C@H]2N[C@@](Cc3ccccc3)(C(=O)OC)[C@H]3C(=O)N(CC)C(=O)[C@@H]23)cc1 | 0 | 2 | 11 | . | 43 | -2
Oc1c(C=Nc2cccc3cccnc23)sc2ccccc12 | . | 45* | 33 | -48 | -1 | 55*
COc1ccc(S(=O)(=O)N2CCSC2c2ccc(N)cc2)cc1 (centres undefined) | 11* | 23 | -1 | 46 | -2 | -6
CC(C)(C)c1nc(NC(=O)Nc2ccccc2)sc1Br | 3 | 12 | 4 | 105* | 9 | 57*
Cc1ccc(-n2[nH]c(C)c(C=Nc3ccc(S(=O)(=O)Nc4nccs4)cc3)c2=O)cc1C | 15* | 12 | -8 | 23 | 36 | -5
O=C(CNc1ccc(F)cc1)N/N=C/c1c(O)ccc2ccccc12 | 27* | 37 | 35 | . | 81* | 16
COC(=O)Cc1ccc(NC(=S)N2CCN(CCO)CC2)cc1 | -1 | -3 | -17 | . | -11 | 13
Cn1cc(/C=C/c2cc[n+](C)cc2)c2cc(Cl)ccc21 | -2 | 35 | -9 | . | 95* | 50
CCOC(=O)c1ccc(N=Cc2cnc(N)nc2N)cc1 | -2 | . | . | . | . | .
COc1cc(NC(=O)c2ccc3c(c2)OCCO3)ccc1NC(=O)c1ccccc1Cl | 29* | 13 | 11 | . | 1 | 11
CN(C)c1ccc(NC(=O)CN2C(=O)CC(c3ccccc3)=Nc3ccccc32)cc1 | 1 | 9 | -5 | 91* | -3 | 5
COc1ccccc1-c1cc(C(F)(F)F)nc(S(=O)(=O)CCCC(=O)N2CCCCC2C)n1 (centres undefined) | 2 | 9 | 65 | . | -36 | -43
CCCN(CCC)CCNC(=O)C1CCN(Cc2nc(-c3ccc(Cl)cc3)oc2C)CC1 | -1 | 45* | 7 | -18 | 5 | 73*
CCn1c2ccccc2c2cc(CN3CCN(Cc4cc(OC)ccc4O)CC3)ccc21 | 1 | 4 | . | 51 | -11 | 72*
CN(C(=O)CSc1nc2ccccc2o1)C1CCCCC1 | 0 | . | . | . | . | .
CC(N=c1ccccn1C(=O)Nc1ccc(Cl)cc1)c1ccco1 (centres undefined) | 24* | 27 | . | 70 | . | 1
